In ChEMBL document CHEMBL1149554, “Dual bioactivity of resveratrol fatty alcohols: differentiation of neural stem cells and modulation of neuroinflammation” (2007) one finds Activity data, which are given here for ten molecules.

Assay [1] concerns Neuron. The assay can be described thus: Neuronal differentiation activity assessed as increase in number of neurons at 0.1 uM in relative to control. The class given is functional, Homo sapiens. Put shortly:
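Neurospheres (undifferentiated aggregates containing 5–10% neural stem cells, raised with EGF and bFGF) were treated with compound and scored for differentiation into neurons. The % of neurons was compared with ethanol vehicle control, or divided by the % of neurons obtained with retinoic acid treatment. Neuron morphology was also rated qualitatively. Each compound was tested in at least three independent experiments.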

Assay [2] relates to Neuron. The experiment in a line: Neuronal differentiation activity assessed as increase in number of neurons at 0.1 uM in relative to 5 uM retinoic acid.
Assay [3] is described as follows: Inhibition of LPS-stimulated nitric oxide production in mouse MMGT12 cells after 48 hrs. Type of assay: functional. On the set-up: scale not given: the % may be the effect or the level left. Put shortly:
(§1)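 Mouse MMGT-12 microglial cells stimulated with LPS in the presence or absence of test compound at several concentrations. Supernatants were collected, and accumulated NO was measured at 48 h by the Griess method and secreted TNF-α at 24 h by ELISA. Data are expressed as % of the LPS-only control, as mean ± SEM of three independent experiments.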

A short description of assay [4]: Inhibition of LPS-stimulated TNFalpha production in mouse MMGT12 cells after 24 hrs by ELISA. Type of assay: functional. On the set-up: scale not given: the % may be the effect or the level left. In short, it runs like this: as §1
Background: ELISA stands for enzyme-linked immunosorbent assay.

Molecules are shown by their SMILES.

Regarding `COc1ccc(/C=C/c2cc(OC)c(CCCCCCCCCCCCCCO)c(OC)c2)cc1`, the Activity in the assay with Neuron [1] turned out to be 135%. On to `OCCCCCCCCCCc1c(O)cc(/C=C/c2ccc(O)cc2)cc1O`, for which the Activity is 0.53 in the assay on Neuron [2] and 108% in the assay on Neuron [1].

Regarding `CCCCCCCCCCCCc1c(O)cc(/C=C/c2ccc(O)cc2)cc1O`, the Activity in the assay on Neuron [2] was found to be 0.52; in the assay with Neuron [1], 106%. For `CC1=C(/C=C/C(C)=C/C=C/C(C)=C/C(=O)O)C(C)(C)CCC1` [TRETINOIN], in the assay on Neuron [1], the Activity is recorded as 203%. Take `OCCCCCCCCCCCCCCc1c(O)cc(/C=C/c2ccc(O)cc2)cc1O`: in the assay with Neuron [1], the Activity was 160%. Turning to `COc1ccc(/C=C/c2cc(OC)c(CCCCCCCCCCCCO)c(OC)c2)cc1`, the Activity in the assay with Neuron [1] is recorded as 188%. For `Oc1ccc(/C=C/c2cc(O)cc(O)c2)cc1` [RESVERATROL], the figures for the Activity in the assay with Neuron [2] and with Neuron [1] were 0.52 and 105%, respectively. With `COc1ccc(/C=C/c2cc(OC)c(CCCCCCCCCCO)c(OC)c2)cc1`, the Activity in the assay on Neuron [1] was found to be 147%. Turning to `OCCCCCCCCCCCCc1c(O)cc(/C=C/c2ccc(O)cc2)cc1O`, the Activity in assay [3] was 50%; in the assay on Neuron [1] it was 263%; in assay [4] it was 30%. On to `COc1ccc(/C=C/c2cc(OC)c(CCCCCCCCCCCCCCCCO)c(OC)c2)cc1`, for which the Activity in the assay on Neuron [2] stood at 0.53; in the assay on Neuron [1], 107%.
